Experimental data as given in ChEMBL document CHEMBL1811853, “Design and evaluation of 3-aminopyrazolopyridinone kinase inhibitors inspired by the natural product indirubin” (Bioorg Med Chem, 2011).
In brackets after ≈: the same amount, converted by molar mass.

Columns and labels:
[1] = Aqueous solubility of the compound by HPLC analysis; type: physicochemical; settings: water
Outline: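 Solubility determined by HPLC measurement of the concentration in saturated aqueous solutions of the compounds.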

[2] = target: MAP kinase-activated protein kinase 2 (Homo sapiens, UniProt P49137); experiment: Inhibition of MAPKAPK2 at 30 uM by microfluidic mobility shift assay
Outline: (§1)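 Single-concentration screen, singlicate, 30 uM final (diluted from 1 mM DMSO solutions), fluorescently tagged peptide substrate appropriate to each kinase, ATP at apparent Km for each protein. Phosphorylated and unphosphorylated peptides separated electrophoretically; conversion is the phosphorylated peak area over the sum of both peaks. No-inhibitor and no-ATP controls; H89 reference on each plate.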

[3] = target: T1, Aurora kinase A (Homo sapiens) (UniProt O14965); experiment: Inhibition of AurA at 30 uM by microfluidic mobility shift assay; outline: as §1
T1 sequence (whole entry): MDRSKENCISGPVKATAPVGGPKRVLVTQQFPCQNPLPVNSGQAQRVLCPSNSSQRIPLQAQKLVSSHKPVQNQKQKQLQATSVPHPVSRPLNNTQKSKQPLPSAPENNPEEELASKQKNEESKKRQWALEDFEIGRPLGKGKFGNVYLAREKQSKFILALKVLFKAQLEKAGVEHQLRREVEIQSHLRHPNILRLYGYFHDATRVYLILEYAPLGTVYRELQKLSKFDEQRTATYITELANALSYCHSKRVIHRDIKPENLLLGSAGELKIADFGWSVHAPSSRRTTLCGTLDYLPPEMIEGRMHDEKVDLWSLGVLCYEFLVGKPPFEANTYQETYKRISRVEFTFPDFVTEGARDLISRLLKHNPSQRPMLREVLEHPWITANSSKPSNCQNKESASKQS

[4] = target: Ribosomal protein S6 kinase alpha-1 (Homo sapiens) (UniProt Q15418); experiment: Inhibition of RSK1 at 30 uM by microfluidic mobility shift assay; outline: as §1
[5] = target: T2, MAP kinase-activated protein kinase 5 (Homo sapiens) (UniProt Q8IW41); experiment: Inhibition of PRAK1 at 30 uM by microfluidic mobility shift assay; outline: as §1
T2 sequence (whole entry): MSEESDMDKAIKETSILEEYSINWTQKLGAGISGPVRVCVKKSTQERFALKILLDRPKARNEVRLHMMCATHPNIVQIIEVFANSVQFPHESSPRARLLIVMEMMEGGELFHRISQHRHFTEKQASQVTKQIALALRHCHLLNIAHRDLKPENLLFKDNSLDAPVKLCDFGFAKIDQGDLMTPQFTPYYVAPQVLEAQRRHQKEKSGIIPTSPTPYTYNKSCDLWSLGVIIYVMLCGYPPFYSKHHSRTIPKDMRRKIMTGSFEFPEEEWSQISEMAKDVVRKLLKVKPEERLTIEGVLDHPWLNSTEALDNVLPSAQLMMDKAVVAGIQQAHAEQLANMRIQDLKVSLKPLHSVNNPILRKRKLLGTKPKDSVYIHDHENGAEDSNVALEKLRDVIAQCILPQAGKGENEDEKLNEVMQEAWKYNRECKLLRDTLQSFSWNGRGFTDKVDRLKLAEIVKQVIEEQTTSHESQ

[6] = target: Mitogen-activated protein kinase 3 (Homo sapiens) (UniProt P27361); experiment: Inhibition of ERK1 at 30 uM by microfluidic mobility shift assay; outline: as §1
[7] = target: T3, Serine/threonine-protein kinase D2 (Homo sapiens) (UniProt Q9BZL6); experiment: Inhibition of PKD2 at 30 uM by microfluidic mobility shift assay; outline: as §1
T3 sequence (whole entry): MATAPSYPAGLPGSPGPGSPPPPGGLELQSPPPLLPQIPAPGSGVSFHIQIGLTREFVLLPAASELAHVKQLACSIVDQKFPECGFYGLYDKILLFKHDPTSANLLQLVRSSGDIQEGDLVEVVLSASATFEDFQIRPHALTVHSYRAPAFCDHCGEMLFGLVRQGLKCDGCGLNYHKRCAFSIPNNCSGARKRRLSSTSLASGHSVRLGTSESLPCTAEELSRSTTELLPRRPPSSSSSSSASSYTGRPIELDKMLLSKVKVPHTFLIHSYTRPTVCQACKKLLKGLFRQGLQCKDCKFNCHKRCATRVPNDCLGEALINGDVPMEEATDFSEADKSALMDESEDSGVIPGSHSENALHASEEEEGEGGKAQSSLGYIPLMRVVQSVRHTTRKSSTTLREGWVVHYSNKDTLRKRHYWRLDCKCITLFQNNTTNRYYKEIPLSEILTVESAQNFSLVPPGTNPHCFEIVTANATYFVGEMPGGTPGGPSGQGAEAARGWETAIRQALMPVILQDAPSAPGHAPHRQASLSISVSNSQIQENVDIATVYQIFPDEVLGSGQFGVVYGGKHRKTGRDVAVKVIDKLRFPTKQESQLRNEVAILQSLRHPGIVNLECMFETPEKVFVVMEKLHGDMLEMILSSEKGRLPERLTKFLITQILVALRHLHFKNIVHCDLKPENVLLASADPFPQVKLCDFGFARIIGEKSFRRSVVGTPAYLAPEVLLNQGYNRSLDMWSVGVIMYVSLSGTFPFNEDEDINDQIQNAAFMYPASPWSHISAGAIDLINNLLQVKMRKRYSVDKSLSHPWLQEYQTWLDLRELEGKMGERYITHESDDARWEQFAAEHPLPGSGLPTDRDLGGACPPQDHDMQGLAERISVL

[8] = target: T4, Tyrosine-protein kinase ABL1 (Homo sapiens, UniProt P00519); experiment: Inhibition of ABL at 30 uM by microfluidic mobility shift assay; outline: as §1
T4 sequence (P00519 whole entry): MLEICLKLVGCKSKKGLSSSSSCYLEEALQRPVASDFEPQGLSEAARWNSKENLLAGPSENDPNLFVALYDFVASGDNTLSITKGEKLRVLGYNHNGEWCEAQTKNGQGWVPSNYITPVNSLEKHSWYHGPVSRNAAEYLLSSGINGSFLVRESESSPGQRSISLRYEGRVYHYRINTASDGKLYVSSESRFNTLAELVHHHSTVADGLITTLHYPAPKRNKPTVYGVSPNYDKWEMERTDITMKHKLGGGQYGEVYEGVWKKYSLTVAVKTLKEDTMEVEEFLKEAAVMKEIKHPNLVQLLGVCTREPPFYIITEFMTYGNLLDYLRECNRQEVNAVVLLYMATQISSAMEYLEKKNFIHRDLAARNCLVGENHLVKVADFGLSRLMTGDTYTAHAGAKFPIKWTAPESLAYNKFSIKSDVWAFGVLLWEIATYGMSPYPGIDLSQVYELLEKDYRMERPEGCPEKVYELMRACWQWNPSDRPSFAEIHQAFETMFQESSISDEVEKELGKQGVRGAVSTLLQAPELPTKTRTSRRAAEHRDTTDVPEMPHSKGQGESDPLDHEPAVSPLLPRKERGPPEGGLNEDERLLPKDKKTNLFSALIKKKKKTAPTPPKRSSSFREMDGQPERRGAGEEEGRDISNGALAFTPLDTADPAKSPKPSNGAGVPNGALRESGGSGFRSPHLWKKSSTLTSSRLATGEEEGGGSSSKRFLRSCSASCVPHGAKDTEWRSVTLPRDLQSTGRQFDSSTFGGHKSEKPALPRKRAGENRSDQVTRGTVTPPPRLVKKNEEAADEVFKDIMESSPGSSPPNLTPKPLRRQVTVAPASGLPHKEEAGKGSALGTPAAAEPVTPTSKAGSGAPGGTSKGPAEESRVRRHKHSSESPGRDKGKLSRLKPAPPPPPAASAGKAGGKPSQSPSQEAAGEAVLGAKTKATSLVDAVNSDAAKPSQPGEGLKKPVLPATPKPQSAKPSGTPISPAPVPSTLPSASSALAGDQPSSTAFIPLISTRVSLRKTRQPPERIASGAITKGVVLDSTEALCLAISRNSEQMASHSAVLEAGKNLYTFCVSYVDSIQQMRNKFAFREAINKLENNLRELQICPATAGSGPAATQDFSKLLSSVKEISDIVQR

[9] = target: T5, Tyrosine-protein kinase Fyn (Homo sapiens, UniProt P06241); experiment: Inhibition of FYN at 30 uM by microfluidic mobility shift assay; outline: as §1
Target sequence in this assay (P06241 2-537 limits assumed): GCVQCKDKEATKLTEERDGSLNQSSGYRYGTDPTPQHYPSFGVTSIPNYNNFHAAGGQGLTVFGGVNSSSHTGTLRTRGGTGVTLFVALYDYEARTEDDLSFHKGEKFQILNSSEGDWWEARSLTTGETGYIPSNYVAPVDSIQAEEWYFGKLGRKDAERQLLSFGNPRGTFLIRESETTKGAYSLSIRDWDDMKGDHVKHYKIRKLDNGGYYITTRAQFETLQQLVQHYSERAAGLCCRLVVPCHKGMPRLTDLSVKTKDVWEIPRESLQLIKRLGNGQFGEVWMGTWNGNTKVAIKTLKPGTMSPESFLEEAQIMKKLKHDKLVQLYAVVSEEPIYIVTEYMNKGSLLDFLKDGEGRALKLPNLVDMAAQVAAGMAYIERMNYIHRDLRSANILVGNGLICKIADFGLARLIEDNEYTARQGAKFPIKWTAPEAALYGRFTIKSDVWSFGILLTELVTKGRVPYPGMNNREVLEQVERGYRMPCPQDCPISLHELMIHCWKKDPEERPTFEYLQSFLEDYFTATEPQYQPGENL

[10] = target: T6, Tyrosine-protein kinase Lyn (Homo sapiens, UniProt P07948); experiment: Inhibition of LYN at 30 uM by microfluidic mobility shift assay; outline: as §1
[11] = target: Serine/threonine-protein kinase Chk2 (Homo sapiens, UniProt O96017); experiment: Inhibition of CHK2 at 30 uM by microfluidic mobility shift assay; outline: as §1
[12] = target: T7, Tyrosine-protein kinase Lck (Homo sapiens, UniProt P06239); experiment: Inhibition of LCK at 30 uM by microfluidic mobility shift assay; outline: as §1
[13] = target: T8, Proto-oncogene tyrosine-protein kinase Src (Homo sapiens, UniProt P12931); experiment: Inhibition of SRC at 30 uM by microfluidic mobility shift assay; outline: as §1
T8 sequence (P12931 2-536 limits assumed): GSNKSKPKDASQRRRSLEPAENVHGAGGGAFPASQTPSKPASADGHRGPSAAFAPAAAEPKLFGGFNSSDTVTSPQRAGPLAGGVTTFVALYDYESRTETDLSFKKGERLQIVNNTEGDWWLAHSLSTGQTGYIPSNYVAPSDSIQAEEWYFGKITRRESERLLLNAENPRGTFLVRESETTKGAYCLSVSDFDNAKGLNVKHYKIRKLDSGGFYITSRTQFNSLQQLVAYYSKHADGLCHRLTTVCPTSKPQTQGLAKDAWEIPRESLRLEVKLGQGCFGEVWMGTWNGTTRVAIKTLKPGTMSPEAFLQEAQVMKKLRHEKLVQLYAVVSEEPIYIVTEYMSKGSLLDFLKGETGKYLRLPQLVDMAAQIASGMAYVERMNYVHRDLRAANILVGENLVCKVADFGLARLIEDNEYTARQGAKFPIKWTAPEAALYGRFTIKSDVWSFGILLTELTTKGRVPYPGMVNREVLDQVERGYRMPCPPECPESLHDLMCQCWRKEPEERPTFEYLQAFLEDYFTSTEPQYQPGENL

[14] = target: Glycogen synthase kinase-3 beta (Homo sapiens) (UniProt P49841); experiment: Inhibition of GSK3B at 30 uM by microfluidic mobility shift assay; outline: as §1
[15] = target: Mitogen-activated protein kinase 1 (Homo sapiens) (UniProt P28482); experiment: Inhibition of ERK2 at 30 uM by microfluidic mobility shift assay; outline: as §1
Sequence of Mitogen-activated protein kinase 1 (Homo sapiens) (P28482 whole entry): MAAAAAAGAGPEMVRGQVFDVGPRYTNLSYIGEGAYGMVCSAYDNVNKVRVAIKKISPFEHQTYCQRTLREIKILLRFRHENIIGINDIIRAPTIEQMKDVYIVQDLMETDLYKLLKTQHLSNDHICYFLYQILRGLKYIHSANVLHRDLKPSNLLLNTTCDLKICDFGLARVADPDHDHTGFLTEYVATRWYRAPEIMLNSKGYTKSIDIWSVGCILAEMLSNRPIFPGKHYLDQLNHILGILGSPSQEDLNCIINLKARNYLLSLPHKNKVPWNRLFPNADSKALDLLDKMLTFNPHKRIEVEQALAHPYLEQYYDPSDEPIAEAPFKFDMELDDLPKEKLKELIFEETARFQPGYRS

[16] = Inhibition of PKA at 30 uM by microfluidic mobility shift assay; outline: as §1
[17] = target: RAC-beta serine/threonine-protein kinase (Homo sapiens) (UniProt P31751); experiment: Inhibition of AKT2 at 30 uM by microfluidic mobility shift assay; outline: as §1
[18] = target: Insulin receptor (Homo sapiens) (UniProt P06213); experiment: Inhibition of INSR at 30 uM by microfluidic mobility shift assay; outline: as §1
[19] = target: T9, Mitogen-activated protein kinase 14 (Homo sapiens, UniProt Q16539); experiment: Inhibition of p38alpha at 30 uM by microfluidic mobility shift assay; outline: as §1
T9 sequence (Q16539 whole entry): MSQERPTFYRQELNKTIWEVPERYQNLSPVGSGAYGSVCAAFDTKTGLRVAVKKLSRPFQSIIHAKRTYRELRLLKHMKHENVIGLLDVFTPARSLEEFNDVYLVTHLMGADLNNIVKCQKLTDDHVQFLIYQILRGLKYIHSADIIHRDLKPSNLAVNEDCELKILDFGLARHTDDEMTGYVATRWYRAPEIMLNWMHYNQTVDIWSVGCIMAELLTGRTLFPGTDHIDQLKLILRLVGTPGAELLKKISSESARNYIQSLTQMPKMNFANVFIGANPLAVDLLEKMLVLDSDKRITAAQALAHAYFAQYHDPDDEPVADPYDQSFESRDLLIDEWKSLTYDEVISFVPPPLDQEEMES

[20] = target: RAC-alpha serine/threonine-protein kinase (Homo sapiens) (UniProt P31749); experiment: Inhibition of AKT1 at 30 uM by microfluidic mobility shift assay; outline: as §1
Sequence of RAC-alpha serine/threonine-protein kinase (Homo sapiens) (P31749 whole entry): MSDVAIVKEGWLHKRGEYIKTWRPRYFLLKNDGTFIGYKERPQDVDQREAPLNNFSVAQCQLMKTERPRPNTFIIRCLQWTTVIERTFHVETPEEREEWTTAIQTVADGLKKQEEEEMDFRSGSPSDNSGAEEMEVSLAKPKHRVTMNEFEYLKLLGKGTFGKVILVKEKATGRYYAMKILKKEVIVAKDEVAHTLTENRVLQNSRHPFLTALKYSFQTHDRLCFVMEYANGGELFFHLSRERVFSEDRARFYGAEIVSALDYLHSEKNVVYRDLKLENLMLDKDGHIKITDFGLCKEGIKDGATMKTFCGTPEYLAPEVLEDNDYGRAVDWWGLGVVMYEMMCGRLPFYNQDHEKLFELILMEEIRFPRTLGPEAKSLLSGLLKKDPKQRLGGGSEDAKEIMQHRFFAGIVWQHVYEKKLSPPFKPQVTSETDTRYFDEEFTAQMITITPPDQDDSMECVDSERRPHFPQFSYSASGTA

[21] = target: Ribosomal protein S6 kinase alpha-5 (Homo sapiens) (UniProt O75582); experiment: Inhibition of MSK1 at 30 uM by microfluidic mobility shift assay; outline: as §1
[22] = target: T4, Tyrosine-protein kinase ABL1; experiment: Inhibition of ABL by microfluidic mobility shift assay
Outline: (§2)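 IC50 determined in the mobility shift format: a fluorescently tagged peptide substrate appropriate to each kinase, ATP at its apparent Km for each protein, and electrophoretic separation of phospho and unphosphorylated peptide. Percent conversion is the ratio of the phosphopeptide peak area to the total peak area. Controls were no inhibitor and no ATP.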

[23] = target: T5, Tyrosine-protein kinase Fyn; experiment: Inhibition of FYN by microfluidic mobility shift assay; outline: as §2
Target sequence in this assay (P06241 whole entry): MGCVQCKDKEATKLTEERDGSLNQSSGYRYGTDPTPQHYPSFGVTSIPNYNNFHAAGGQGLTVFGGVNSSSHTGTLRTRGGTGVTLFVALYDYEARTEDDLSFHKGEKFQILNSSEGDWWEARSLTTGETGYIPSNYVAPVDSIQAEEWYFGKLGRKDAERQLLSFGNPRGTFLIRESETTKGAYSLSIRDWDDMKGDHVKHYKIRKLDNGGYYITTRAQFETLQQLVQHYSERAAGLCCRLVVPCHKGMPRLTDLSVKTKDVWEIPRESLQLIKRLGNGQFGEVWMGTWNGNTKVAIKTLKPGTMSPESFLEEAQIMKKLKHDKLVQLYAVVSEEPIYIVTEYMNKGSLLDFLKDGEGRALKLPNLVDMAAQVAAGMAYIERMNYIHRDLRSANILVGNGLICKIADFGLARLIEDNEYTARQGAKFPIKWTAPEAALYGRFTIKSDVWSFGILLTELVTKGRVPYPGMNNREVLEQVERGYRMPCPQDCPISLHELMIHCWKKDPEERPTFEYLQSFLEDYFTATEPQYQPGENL

[24] = target: T6, Tyrosine-protein kinase Lyn; experiment: Inhibition of LYN by microfluidic mobility shift assay; outline: as §2
Target sequence in this assay (P07948 whole entry): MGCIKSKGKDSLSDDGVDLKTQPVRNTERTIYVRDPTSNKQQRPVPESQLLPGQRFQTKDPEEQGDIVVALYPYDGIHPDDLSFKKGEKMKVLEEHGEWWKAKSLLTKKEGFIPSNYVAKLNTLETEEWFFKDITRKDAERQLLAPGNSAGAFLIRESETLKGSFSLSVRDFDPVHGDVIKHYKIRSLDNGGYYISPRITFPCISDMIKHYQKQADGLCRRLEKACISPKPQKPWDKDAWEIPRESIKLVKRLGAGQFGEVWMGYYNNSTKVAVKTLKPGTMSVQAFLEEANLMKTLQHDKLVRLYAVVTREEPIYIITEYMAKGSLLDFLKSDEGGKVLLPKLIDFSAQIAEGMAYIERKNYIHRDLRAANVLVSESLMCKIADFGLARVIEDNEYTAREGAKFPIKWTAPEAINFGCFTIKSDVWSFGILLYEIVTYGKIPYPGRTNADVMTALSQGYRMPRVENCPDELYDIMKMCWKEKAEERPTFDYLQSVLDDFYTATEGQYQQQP

[25] = target: T7, Tyrosine-protein kinase Lck; experiment: Inhibition of LCK by microfluidic mobility shift assay; outline: as §2
Target sequence in this assay (P06239 whole entry): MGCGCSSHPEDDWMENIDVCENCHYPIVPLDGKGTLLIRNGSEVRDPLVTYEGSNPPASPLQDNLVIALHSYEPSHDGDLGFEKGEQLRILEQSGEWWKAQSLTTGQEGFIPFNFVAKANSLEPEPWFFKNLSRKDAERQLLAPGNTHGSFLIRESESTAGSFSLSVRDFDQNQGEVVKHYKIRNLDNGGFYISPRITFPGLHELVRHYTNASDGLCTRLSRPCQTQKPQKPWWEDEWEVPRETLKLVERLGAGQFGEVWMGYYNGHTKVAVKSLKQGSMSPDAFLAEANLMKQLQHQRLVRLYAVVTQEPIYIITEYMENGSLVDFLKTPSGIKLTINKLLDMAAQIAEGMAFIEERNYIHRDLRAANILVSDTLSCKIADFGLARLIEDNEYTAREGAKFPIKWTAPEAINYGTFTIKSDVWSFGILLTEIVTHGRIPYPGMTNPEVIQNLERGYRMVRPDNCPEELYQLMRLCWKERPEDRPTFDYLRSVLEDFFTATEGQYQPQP

[26] = target: T8, Proto-oncogene tyrosine-protein kinase Src; experiment: Inhibition of SRC by microfluidic mobility shift assay; outline: as §2
[27] = target: T9, Mitogen-activated protein kinase 14; experiment: Inhibition of p38alpha by microfluidic mobility shift assay; outline: as §2
MCF7 = experiment: Growth inhibition of human MCF7 cells at 0.039 uM; type: functional; settings: read-out: GI

SMILES: Nc1n[nH]c2cc(-c3ccccc3)[nH]c(=O)c12
- solubility [1]: 24 µg/mL (≈ 106 µM)

SMILES: Nc1c2c(=O)[nH]c(-c3ccccc3)cc2nn1-c1ccccc1
- solubility [1]: < 1 µg/mL
- inhibition [2]: 2%
- inhibition [3]: 61%
- inhibition [4]: 38%
- inhibition [5]: 22%
- inhibition [6]: 20%
- inhibition [7]: 23%
- inhibition [8]: 96%
- inhibition [9]: 96%
- inhibition [10]: 96%
- inhibition [11]: -8%
- inhibition [12]: 90%
- inhibition [13]: 98%
- inhibition [14]: 29%
- inhibition [15]: 12%
- inhibition [16]: -10%
- inhibition [17]: -1%
- inhibition [18]: 2%
- inhibition [19]: 79%
- inhibition [20]: -2%
- inhibition [21]: 13%
- IC50 [22]: 1.5 µM
- IC50 [23]: 1.3 µM
- IC50 [24]: 1.4 µM
- IC50 [25]: 4.8 µM
- IC50 [26]: 0.87 µM
- IC50 [27]: 8.7 µM
- inhibition of growth at 0.039 µM (MCF7): 35%
